Test results taken from ChEMBL document CHEMBL1134741, “Synthesis and preliminary pharmacological evaluation of coumestans with different patterns of oxygenation” (Bioorg Med Chem Lett, 2001).

How the values were obtained:
Rattus norvegicus = organism: Rattus norvegicus; assay: Tested for the inhibitory activity against rat kidney Na+, K+-ATPase; type: functional
Summary of the method: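 Na+,K+-ATPase was taken from partially purified rat kidney microsomes. Inhibition was measured by phosphate release (Fiske–Subbarow) using 1.2 mM ATP.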

[1] = molecular target: T1, Polyunsaturated fatty acid 5-lipoxygenase (Homo sapiens, UniProt P09917); assay: Tested for the inhibitory activity against 5-lipoxygenase
T1 sequence (P09917 whole entry): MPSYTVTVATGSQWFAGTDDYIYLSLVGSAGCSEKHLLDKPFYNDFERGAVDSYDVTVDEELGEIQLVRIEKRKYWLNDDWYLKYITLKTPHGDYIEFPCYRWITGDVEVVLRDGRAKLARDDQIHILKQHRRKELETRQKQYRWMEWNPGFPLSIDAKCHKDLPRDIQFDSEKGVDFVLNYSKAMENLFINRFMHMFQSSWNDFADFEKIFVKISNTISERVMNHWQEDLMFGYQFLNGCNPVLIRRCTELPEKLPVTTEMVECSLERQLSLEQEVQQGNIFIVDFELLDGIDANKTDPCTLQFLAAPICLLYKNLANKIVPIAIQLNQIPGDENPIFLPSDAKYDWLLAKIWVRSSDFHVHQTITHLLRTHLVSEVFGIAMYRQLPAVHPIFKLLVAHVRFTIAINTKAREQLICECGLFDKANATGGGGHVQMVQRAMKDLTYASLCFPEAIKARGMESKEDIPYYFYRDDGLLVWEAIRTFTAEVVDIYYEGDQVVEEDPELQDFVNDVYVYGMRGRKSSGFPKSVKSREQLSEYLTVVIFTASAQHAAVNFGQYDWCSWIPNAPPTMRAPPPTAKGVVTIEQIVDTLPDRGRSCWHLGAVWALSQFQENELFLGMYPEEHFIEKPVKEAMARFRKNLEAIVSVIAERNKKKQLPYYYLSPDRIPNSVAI

[2] = molecular target: GABA-A receptor; anion channel; assay: Inhibition of [3H]flunitrazepam binding to rat brain synaptosomes; type: subcellular
Summary of the method: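 Crude rat brain synaptosomes (200 µg protein; cerebellum and brainstem removed) were incubated with 0.2 nM [3H]-flunitrazepam in buffered Krebs solution for 90 min at 4 °C.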

P06732 = assay: (§1) Concentration required to antagonise the creatine kinase release induced by Bothrops jararacussu venom; type: functional
Chain of P06732 (P06732 whole entry): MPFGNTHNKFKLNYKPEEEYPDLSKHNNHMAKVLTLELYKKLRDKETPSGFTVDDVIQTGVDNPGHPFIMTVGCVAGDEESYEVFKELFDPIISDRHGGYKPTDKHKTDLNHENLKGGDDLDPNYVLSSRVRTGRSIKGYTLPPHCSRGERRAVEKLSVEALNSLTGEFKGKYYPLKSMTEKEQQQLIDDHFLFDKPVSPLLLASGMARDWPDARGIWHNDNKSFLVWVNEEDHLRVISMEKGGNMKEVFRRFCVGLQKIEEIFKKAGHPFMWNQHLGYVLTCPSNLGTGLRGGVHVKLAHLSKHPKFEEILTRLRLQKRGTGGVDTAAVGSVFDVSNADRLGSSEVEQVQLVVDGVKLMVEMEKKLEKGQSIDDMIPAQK

Bothrops jararacussu = assay: as §1; type: functional, organism-based
[3] = Tested for antimyotoxic activity of the compound; type: functional

| Structure (SMILES) | IC50 (Rattus norvegicus) [nM] | IC50 [2] [nM] | Concentration (P06732) [µM] | also measured |
| --- | --- | --- | --- | --- |
| COc1cc(O)c2c(c1)oc(=O)c1c3cc(O)c(O)cc3oc21 [WEDELOLACTONE] | 700 | 2000 | – | IC50 [1]: 2500 nM |
| COc1cc2oc(=O)c3c4cc(OC)c(O)cc4oc3c2cc1O | – | – | 30 | – |
| COc1cc2oc(=O)c3c4cc(O)c(O)cc4oc3c2cc1O | 500 | > 100000 | – | Concentration (Bothrops jararacussu): 30 µM; IC50 [3]: 1000 nM |
| O=c1oc2cc(O)ccc2c2oc3cc4c(cc3c12)OCO4 | – | – | 30 | – |
| O=c1oc2cc(O)ccc2c2oc3cc(O)c(O)cc3c12 | – | – | 30 | – |
| COc1cc2oc3c4ccc(O)cc4oc(=O)c3c2cc1O | – | – | 30 | – |
